According to ChEMBL document CHEMBL4665630, “Synthesis and biological evaluation of anthraquinone derivatives as allosteric phosphoglycerate mutase 1 inhibitors for cancer treatment” (Eur J Med Chem, 2019):
pIC50: −log10 of the molar value. Calls of active or inactive are those of the source. The calls are words filed in the database; no cut-off is given here.

Key:
NCI-H1299 [1] = assay: Antiproliferative activity against human H1299 cells assessed as reduction in cell viability measured after 72 hrs by MTT assay; assay type: functional, cell-based; conditions: NCI-H1299, 72 h
Outline: (§1)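 Cells grown in RPMI-1640 (H1299, PC9) or F-12K (A549) with 10% FBS and penicillin/streptomycin; 2000 H1299 or A549 or 1000 PC9 cells per well, attached 24 h, exposed to inhibitor 72 h; MTT 0.5 mg/mL for 4 h, absorbance at 570 nm; mean ± s.d., n=3.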

[2] = target: Phosphoglycerate mutase 1 (Homo sapiens, UniProt P18669); assay: Inhibition of human recombinant PGAM1 by measuring decrease in OD by enzyme based assay
Phosphoglycerate mutase 1, sequence (P18669 whole entry): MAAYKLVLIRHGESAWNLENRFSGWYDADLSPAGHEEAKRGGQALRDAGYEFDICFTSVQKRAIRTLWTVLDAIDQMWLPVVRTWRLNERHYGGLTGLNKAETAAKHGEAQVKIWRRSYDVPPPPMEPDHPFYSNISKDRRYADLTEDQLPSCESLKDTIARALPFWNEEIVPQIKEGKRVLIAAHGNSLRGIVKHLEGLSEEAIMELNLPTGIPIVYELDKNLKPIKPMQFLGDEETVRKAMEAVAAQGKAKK
Outline: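 C-terminal His6-tagged PGAM1, Ni-NTA purified, 4.6 nM, preincubated with inhibitor in DMSO; coupled enolase/pyruvate kinase M2/LDH system in 100 mM Tris-HCl, 100 mM KCl, 5 mM MgCl2, 1 mM ADP, 0.2 mM NADH, 4 mM 3PG; NADH loss read at 340 nm. Counter-screen without PGAM1 using 4 mM 2PG. Mean ± s.d., n=3.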

PC-9 = assay: Antiproliferative activity against human PC-9 cells assessed as reduction in cell viability measured after 72 hrs by MTT assay; assay type: functional, cell-based; conditions: PC-9, 72 h; outline: as §1
A549 = assay: Antiproliferative activity against human A549 cells assessed as reduction in cell viability measured after 72 hrs by MTT assay; assay type: functional, cell-based; conditions: A549, 72 h; outline: as §1
NCI-H1299 [3] = assay: Inhibition of oxidative phosphorylation in human NCI-H1299 cells assessed as decrease in oxygen consumption rate at 10 to 20 uM pretreated for 80 mins in presence of glucose/2-DG and oligomycin by seahorse XF24 extracellular flux analyzer assay; assay type: functional, cell-based; conditions: dose microM 10-20, time 80.0 min
[4] = […] xenografted with human NCI-H1299 cells assessed as kidney histology at 100 mg/kg, ip qd upto 8 days by haematoxylin and eosin staining-based light microscopic analysis; assay type: organism-based; conditions: in vivo, 192 h, time <=8 day
Outline: (§2)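 Nude mice (male, 4–6 weeks) given 5×10^6 H1299 cells in PBS subcutaneously at both flanks; at ~200 mm³ randomised to vehicle or 100 mg/kg i.p. once daily; volume (L×W×W)×π/6, body weight tracked; terminal tumour weights, Ki67 IHC on tumours, H&E of kidney and liver; mean ± s.e.m., unpaired t-test.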

NCI-H1299 [5] = assay: Induction of ROS production in human H1299 cells using carboxy-H2DCFDA at 10 to 20 uM incubated for 24 hrs by FACS analysis; assay type: functional, cell-based; conditions: dose microM 10-20
Outline: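 H1299 cells, 2×10^5 per well, loaded 24 h after seeding with 12.5 µM carboxy-H2DCFDA for 60 min after PBS wash; harvested and analysed by flow cytometry, excitation 490/emission 530 nm.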

NCI-H1299 [6] = assay: Inhibition of glucose metabolism in human H1299 cells assessed as reduction in ATP level at 10 to 20 uM; assay type: functional, cell-based; conditions: dose microM 10-20
[7] = target: 5'-AMP-activated protein kinase catalytic subunit alpha-2 (Homo sapiens) (UniProt P54646); assay: Activation of AMPK in human H1299 cells assessed as increase in AMPK phosphorylation at 10 to 20 uM by Western blot analysis; assay type: cell-based; conditions: NCI-H1299, filed as activator, dose microM 10-20
5'-AMP-activated protein kinase catalytic subunit alpha-2 (Homo sapiens), sequence (P54646 whole entry, looked up): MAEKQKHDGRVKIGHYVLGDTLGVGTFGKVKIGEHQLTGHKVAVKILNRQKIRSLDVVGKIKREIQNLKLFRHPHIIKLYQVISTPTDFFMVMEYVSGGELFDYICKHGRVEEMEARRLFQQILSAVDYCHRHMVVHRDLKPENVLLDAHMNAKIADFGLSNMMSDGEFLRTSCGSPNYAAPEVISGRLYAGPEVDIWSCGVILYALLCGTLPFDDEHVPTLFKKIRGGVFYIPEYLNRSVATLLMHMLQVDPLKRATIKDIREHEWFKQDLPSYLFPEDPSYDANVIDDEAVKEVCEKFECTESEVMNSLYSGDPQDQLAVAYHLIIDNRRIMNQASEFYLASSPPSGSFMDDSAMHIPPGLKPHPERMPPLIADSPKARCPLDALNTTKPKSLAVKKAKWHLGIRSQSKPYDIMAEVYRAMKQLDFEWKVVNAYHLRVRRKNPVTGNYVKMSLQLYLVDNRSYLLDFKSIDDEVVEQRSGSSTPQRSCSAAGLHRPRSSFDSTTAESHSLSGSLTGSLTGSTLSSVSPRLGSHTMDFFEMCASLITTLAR

[8] = Toxicity in nude mouse xenografted with human NCI-H1299 cells assessed as body weight loss at 100 mg/kg, ip qd upto 8 days; conditions: in vivo, 192 h
NCI-H1299 [9] = assay: Antitumor activity against human NCI-H1299 cells xenografted in ICR mouse assessed as tumor weight at 100 mg/kg,qd ip upto 8 days relative to control; assay type: functional, organism-based; conditions: nude, time day <=8, in the assay text read “nude mouse” for “ICR mouse”; outline: as §2
NCI-H1299 [10] = assay: Inhibition of oxidative phosphorylation in human NCI-H1299 cells assessed as decrease in spare capacity at 10 to 20 uM pretreated for 12 hrs in presence of glucose/2-DG and oligomycin by […]; assay type: functional, cell-based; conditions: dose microM 10-20, time 12.0 hrs
Outline: (§3)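 H1299 cells, 10,000 per well, exposed to 10 or 20 µM or PBS for 12 h, then Seahorse XF96. Glycolysis stress: glucose 10 mM, oligomycin 1 µM, 2-DG 50 mM (ECAR). Mito stress: oligomycin 1 µM, FCCP 1 µM, rotenone/antimycin A 0.5 µM (OCR). Normalised to cell number; triplicates, mean ± s.d.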

[11] = Toxicity in nude mouse xenografted with human NCI-H1299 cells assessed as kidney and liver histology at 100 mg/kg, ip qd upto 8 days by haematoxylin and eosin staining-based light microscopic analysis; conditions: in vivo, 192 h
[12] = Tmax in ICR mouse at 100 mg/kg, ip measured upto 24 hrs by LC-MS analysis; assay type: ADME, organism-based; conditions: in vivo
Outline: (§4)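 Male ICR mice, single intraperitoneal 100 mg/kg in 7% DMSO/7% Cremophor EL/86% PBS; heparinised blood at 0.25, 0.5, 1, 2, 4, 6, 10, 24 h; plasma extracted with methanol, quantified by HPLC against a standard curve (water/methanol with 0.1% TFA gradient); n = 3 animals per time point.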

[13] = Cmax in ICR mouse at 100 mg/kg, ip measured upto 24 hrs by LC-MS analysis; assay type: ADME, organism-based; set-up: route intraperitoneal, dose 100 mg/kg, time <=24; conditions: in vivo; outline: as §4
NCI-H1299 [14] = assay: Inhibition of anaerobic glycolysis in human NCI-H1299 cells assessed as decrease in glycolysis rate pretreated for 12 hrs in presence of glucose/2-DG and oligomycin by […]; assay type: functional, cell-based; outline: as §3
[15] = AUC (0 to 24 hrs) in ICR mouse at 100 mg/kg, ip measured upto 24 hrs by LC-MS analysis; assay type: ADME, organism-based; set-up: route intraperitoneal, dose 100 mg/kg, time <=24; conditions: in vivo; outline: as §4
[16] = Apparent oral clearance in ICR mouse at 100 mg/kg, ip measured upto 24 hrs by LC-MS analysis; assay type: ADME, organism-based; conditions: in vivo; outline: as §4
[17] = AUC (0 to infinity) in ICR mouse at 100 mg/kg, ip measured upto 24 hrs by LC-MS analysis; assay type: ADME, organism-based; set-up: route intraperitoneal, dose 100 mg/kg, time <=24; conditions: in vivo; outline: as §4
NCI-H1299 [18] = assay: Inhibition of anaerobic glycolysis in human NCI-H1299 cells assessed as decrease in glycolytic capacity pretreated for 12 hrs in presence of glucose/2-DG and oligomycin by […] assay; assay type: functional, cell-based; outline: as §3
NCI-H1299 [19] = assay: Inhibition of oxidative phosphorylation in human NCI-H1299 cells assessed as decrease in maximal respiration at 10 to 20 uM pretreated for 12 hrs in presence of glucose/2-DG and oligomycin by […]; assay type: functional, cell-based; conditions: dose microM 10-20, time 12.0 hrs; outline: as §3
NCI-H1299 [20] = assay: Inhibition of oxidative phosphorylation in human NCI-H1299 cells assessed as decrease in basal respiration at 10 to 20 uM pretreated for 12 hrs in presence of glucose/2-DG and oligomycin by […] assay; assay type: functional, cell-based; conditions: dose microM 10-20, time 12.0 hrs; outline: as §3
NCI-H1299 [21] = assay: Reduction in lactate production in human H1299 cells at 10 to 20 uM incubated for 24 hrs colorimetry based lactate assay; assay type: functional, cell-based; conditions: dose microM 10-20
Outline: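 Cells grown overnight at 37 °C; at 50% confluence switched to phenol red-free, serum-free RPMI for 1 h at 37 °C; medium lactate measured colorimetrically with a kit, normalised to microscope cell counts.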

[22] = Half life in ICR mouse at 100 mg/kg, ip measured upto 24 hrs by LC-MS analysis; assay type: ADME, organism-based; conditions: in vivo; outline: as §4
NCI-H1299 [23] = assay: Inhibition of anaerobic glycolysis in human NCI-H1299 cells assessed as decrease in glycolytic reserve pretreated for 12 hrs in presence of glucose/2-DG and oligomycin by […]; assay type: functional, cell-based; outline: as §3
[24] = Apparent oral volume of distribution in ICR mouse at 100 mg/kg, ip measured upto 24 hrs by LC-MS analysis; assay type: ADME, organism-based; conditions: in vivo; outline: as §4
NCI-H1299 [25] = assay: Inhibition of anaerobic glycolysis in human NCI-H1299 cells assessed as decrease in extracellular acidification rate at 10 to 20 uM pretreated for 12 hrs in presence of glucose/2-DG and oligomycin by seahorse XF96 extracellular flux analyzer assay; conditions: dose microM 10-20, time 12 h
NCI-H1299 [26] = assay: Antitumor activity against human NCI-H1299 cells xenografted in nude mouse assessed as tumor volume at 100 mg/kg,qd ip measured upto 8 days relative to control; conditions: time day <=8

## CS(=O)(=O)Nc1cc2c(c(O)c1O)C(=O)c1ccccc1C2=O
NCI-H1299 [1]
  pIC50: 4.55
[2]
  pIC50: 5.27

## O=C1c2ccccc2C(=O)c2c1cc(NS(=O)(=O)c1ccc(F)c(C(F)(F)F)c1)c(O)c2O
NCI-H1299 [1]
  pIC50: 4.65
[2]
  pIC50: 6.20

## O=C1c2ccccc2C(=O)c2c1cc(NS(=O)(=O)N1CCOCC1)c(O)c2O
[2]
  pIC50: < 5.00

## COc1ccc(S(=O)(=O)Nc2cc3c(c(O)c2O)C(=O)c2ccccc2C3=O)cc1OC
NCI-H1299 [1]
  pIC50: 4.57
[2]
  pIC50: 5.55

## COc1cccc(S(=O)(=O)Nc2cc3c(c(O)c2O)C(=O)c2ccccc2C3=O)c1
NCI-H1299 [1]
  pIC50: 4.56
[2]
  pIC50: 6.32

## O=C1c2ccccc2C(=O)c2c1cc(NS(=O)(=O)c1ccc(-c3ccc(F)cc3)cc1)c(O)c2O
PC-9
  pIC50: 5.27
NCI-H1299 [1]
  pIC50: 5.21
[2]
  pIC50: 6.59
A549
  pIC50: 4.92

## CN(C)S(=O)(=O)Nc1cc2c(c(O)c1O)C(=O)c1ccccc1C2=O
[2]
  pIC50: < 5.00

## O=C1c2ccccc2C(=O)c2c1cc(NS(=O)(=O)c1ccc(Cl)c(C(F)(F)F)c1)c(O)c2O
PC-9
  pIC50: 4.76
NCI-H1299 [1]
  pIC50: 4.89
[2]
  pIC50: 6.26
A549
  pIC50: 4.67

## CN1CCN(c2ccc(S(=O)(=O)Nc3cc4c(c(O)c3O)C(=O)c3ccccc3C4=O)cc2)CC1
[2]
  pIC50: < 5.00

## O=C1c2ccccc2C(=O)c2c1cc(NS(=O)(=O)c1ccc(C3CCCCC3)cc1)c(O)c2O
PC-9
  pIC50: 4.94
NCI-H1299 [1]
  pIC50: 5.34
[2]
  pIC50: 7.01
A549
  pIC50: 4.95

## O=C1c2ccccc2C(=O)c2c1cc(NS(=O)(=O)c1ccccc1)c(O)c2O
NCI-H1299 [1]
  pIC50: 4.67
[2]
  pIC50: 5.82

## O=C1c2ccccc2C(=O)c2c1cc(NS(=O)(=O)c1ccc(-c3ccccc3)cc1)c(O)c2O
NCI-H1299 [3]
  inhibition: Active
[4]
  Activity: Non-Toxic
NCI-H1299 [5]
  Activity: Active
NCI-H1299 [6]
  inhibition: Active
[7]
  Activity: Active
[8]
  Activity: Non-Toxic
NCI-H1299 [9]
  Activity: Active
PC-9
  pIC50: 5.32
NCI-H1299 [10]
  inhibition: Active
[11]
  Activity: Non-Toxic
[12]
  Tmax: 15 min
[13]
  Cmax: 131 µg/mL
NCI-H1299 [1]
  pIC50: 5.19
[2]
  pIC50: 6.60
NCI-H1299 [14]
  inhibition: Dose-dependent effect
[15]
  AUC(0-t): 239 µg·h/mL
A549
  pIC50: 4.99
[16]
  CL/F: 0.193 mL/min
[17]
  AUC(0-inf): 245 µg·h/mL
NCI-H1299 [18]
  inhibition: Dose-dependent effect
NCI-H1299 [19]
  inhibition: Active
NCI-H1299 [20]
  inhibition: Active
NCI-H1299 [21]
  Activity: Active
[22]
  half-life: 257 min
NCI-H1299 [23]
  inhibition: Dose-dependent effect
[24]
  Vd/F: 71.64 mL
NCI-H1299 [25]
  inhibition: Dose-dependent effect
NCI-H1299 [26]
  Activity: Active

## O=C1c2ccccc2C(=O)c2c1cc(NS(=O)(=O)c1ccc3ccccc3c1)c(O)c2O
PC-9
  pIC50: 5.33
NCI-H1299 [1]
  pIC50: 5.06
[2]
  pIC50: 6.72
A549
  pIC50: < 4.00
